Experiment [1] can be described thus: Binding affinity to 5'ACGCGT3' sequence of cognate DNA assessed as exothermic enthalpy at 25 to 50 degC by isothermal titration colorimetry. On the technique in general: Isothermal titration calorimetry measures the heat released or taken up as one component is titrated into another.
Experiment [2] can be described thus: Binding affinity to 5'ACCGGT3' sequence of non-cognate DNA assessed as heat change by isothermal titration colorimetry. In outline: (§1)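 ITC at 25, 30 and 35 °C. DNA (2 µM in PO 5) was titrated with ligand (0.5 mM in PO 5) in 3 µL injections every 300 s, 50 injections in total. One-site model fit, with a linear fit subtracted to remove non-specific heat. ΔG was taken from SPR Keq as −RT ln Keq.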

Experiment [3] can be described thus: Binding affinity to 5'AAATTT3' sequence of non-cognate DNA assessed as heat change by isothermal titration colorimetry. In outline:
as §1

The nature of experiment [4]: Binding affinity to 5'ACCGGT3' sequence of non-cognate DNA by surface plasmon resonance method. The essentials: (§2)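 SPR at 25 °C in degassed MES buffer (200 mM Na+, 10 mM MES, 1 mM EDTA, surfactant P20, pH 6.25). DNA hairpins were immobilized to about 400 RU, with one flow cell left blank. Ligand (0.1–400 nM) was injected at 20 µL/min for 12.5 min, then dissociated for 20 min. The surface was regenerated with 500 mM NaCl/25 mM NaOH. Global 1:1 kinetic fit; Keq = ka/kd.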
On the technique in general: SPR reads the build-up and loss of mass on a sensor chip optically.

Experiment [5] has as its system Nucleic Acid. Briefly: Binding affinity to 5'AAATTT3' sequence of non-cognate DNA assessed as change in melting temperature by thermal denaturation method. The format is nucleic-acid assay. In outline: (§3)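 Thermal melting in PO 0 buffer (10 mM sodium phosphate, 1 mM EDTA, pH 6.2). Oligonucleotides were reannealed first (70 °C for 1 min, then cooled to RT). Ramp from 25 to 95 °C at 0.5 °C/min, with Abs260 recorded every 0.5 °C. Tm was taken as the maximum of the first derivative, and ΔTm was the shift on ligand binding.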

The test system of experiment [6] is Nucleic Acid. Briefly: Binding affinity to 5'ACCGGT3' sequence of non-cognate DNA assessed as change in melting temperature by thermal denaturation method. It counts as nucleic-acid assay. The essentials:
as §3

Experiment [7] in a line: Binding affinity to 5'ACGCGT3' sequence of cognate DNA by surface plasmon resonance method. The essentials:
as §2

The nature of experiment [8]: Binding affinity to 5'AAATTT3' sequence of non-cognate DNA by surface plasmon resonance method. In outline: as §2
The test system of experiment [9] is Nucleic Acid. Briefly: Binding affinity to 5'ACGCGT3' sequence of cognate DNA assessed as change in melting temperature by thermal denaturation method. It counts as nucleic-acid assay. In outline: as §3
Experiment [10] in a line: Binding affinity to 5'ACGCGT3' sequence of cognate DNA at 0.5 uM by DnaseI footprinting assay. The essentials:
(§4)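 DNA was incubated 30 min with ligand in TN buffer (10 mM Tris, 10 mM NaCl, pH 7). Digestion ran 3 min with DNase I in buffer containing NaCl, MgCl2 and MnCl2, then stopped on dry ice. Products were resolved on a 10% polyacrylamide/7.5 M urea gel and read by autoradiography.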

Experiment [11] is described as follows: Binding affinity to 5'ACGTGT3' sequence of cognate DNA at 5 uM by DnaseI footprinting assay. The essentials:
as §4

Calls of active or inactive are those of the source. No cut-off for these calls is given here.

One may read the ΔTm as the shift of the melting midpoint relative to a reference.

Consider `CN(C)CCNC(=O)c1nc(NC(=O)c2cc(NC(=O)c3nc(NC=O)cn3C)cn2CCOCCOCCn2cc(NC(=O)c3nc(NC=O)cn3C)cc2C(=O)Nc2cn(C)c(C(=O)NCCN(C)C)n2)cn1C`, for which the outcome in experiment [1] was Active. Also, the result in experiment [2] and in [3] was inactive. For the same molecule, the K was found to be 1.1 ×10⁸ /M in experiment [4], 2 ×10¹⁰ /M in experiment [7] and 5 ×10⁵ /M in experiment [8]. Also, the ΔTm was 9.3 °C in the experiment on Nucleic Acid [5], 14.1 °C in the experiment with Nucleic Acid [6] and over 30 °C in the experiment on Nucleic Acid [9].
Consider `CN(C)CCNC(=O)c1nc(NC(=O)c2cc(NC(=O)c3nc(NC(=O)c4cccn4C)cn3C)cn2C)cn1C`, for which the outcome in experiment [10] and in [11] was Active. The ΔTm worked out at 0.1 °C in the experiment with Nucleic Acid [5], 0.1 °C in the experiment with Nucleic Acid [6] and 3 °C with Nucleic Acid [9]. The same molecule displayed a K in experiment [7] of 7.1 ×10⁶ /M.
Take `CN(C)CCNC(=O)c1nc(NC(=O)c2cc(NC(=O)c3nc(NC=O)cn3C)cn2C)cn1C`: the result in [2] and in experiment [3] was inactive. Also, the K in experiment [4] amounted to 2.2 ×10⁵ /M; in experiment [7], 1.9 ×10⁸ /M; in experiment [8], 5.3 ×10⁴ /M. Besides, the ΔTm came out at 0.9 °C in the experiment on Nucleic Acid [5], 1.1 °C in the experiment on Nucleic Acid [6] and 7.8 °C in the experiment with Nucleic Acid [9].
